Results: ChEMBL document CHEMBL4373725, “Structure Kinetics Relationships and Molecular Dynamics Show Crucial Role for Heterocycle Leaving Group in Irreversible Diacylglycerol Lipase Inhibitors” (J Med Chem, 2019)

Tests used:
[1] = target: T1, Diacylglycerol lipase-alpha (Mus musculus, UniProt Q6WQJ1); assay: Inhibition of mouse DAGL-alpha expressed in HEK293T cell membranes pre-incubated for 20 mins before PNP-butyrate substrate addition and measured after 30 mins by surrogate substrate assay; format: cell-based
T1 sequence (Q6WQJ1 whole entry): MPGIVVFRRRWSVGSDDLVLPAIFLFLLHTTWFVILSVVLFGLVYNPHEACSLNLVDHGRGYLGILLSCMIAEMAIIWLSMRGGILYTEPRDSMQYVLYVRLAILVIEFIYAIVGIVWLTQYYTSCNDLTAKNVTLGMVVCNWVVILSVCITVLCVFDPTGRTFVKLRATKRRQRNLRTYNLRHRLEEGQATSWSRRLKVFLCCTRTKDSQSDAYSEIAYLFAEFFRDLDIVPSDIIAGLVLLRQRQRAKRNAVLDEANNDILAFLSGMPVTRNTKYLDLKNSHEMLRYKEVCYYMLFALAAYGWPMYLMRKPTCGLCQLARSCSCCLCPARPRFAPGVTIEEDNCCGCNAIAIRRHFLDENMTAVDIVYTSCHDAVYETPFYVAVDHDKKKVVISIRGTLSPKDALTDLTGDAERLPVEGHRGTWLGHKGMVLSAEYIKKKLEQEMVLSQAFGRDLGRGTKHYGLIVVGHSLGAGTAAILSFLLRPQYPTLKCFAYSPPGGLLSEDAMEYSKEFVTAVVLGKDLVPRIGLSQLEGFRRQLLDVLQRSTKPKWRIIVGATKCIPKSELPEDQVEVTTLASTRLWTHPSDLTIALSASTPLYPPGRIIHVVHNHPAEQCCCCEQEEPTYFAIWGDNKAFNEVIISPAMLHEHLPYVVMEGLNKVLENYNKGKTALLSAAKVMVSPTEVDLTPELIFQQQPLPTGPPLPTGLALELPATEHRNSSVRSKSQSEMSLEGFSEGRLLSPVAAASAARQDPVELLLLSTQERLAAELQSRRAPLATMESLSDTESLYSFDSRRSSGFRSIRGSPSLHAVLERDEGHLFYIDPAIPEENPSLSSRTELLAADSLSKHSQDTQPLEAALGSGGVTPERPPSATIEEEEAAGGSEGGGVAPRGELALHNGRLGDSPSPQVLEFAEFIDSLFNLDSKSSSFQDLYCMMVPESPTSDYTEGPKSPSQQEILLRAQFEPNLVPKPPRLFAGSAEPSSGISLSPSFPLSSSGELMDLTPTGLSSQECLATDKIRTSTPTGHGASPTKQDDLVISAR
Method in brief: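 mDAGL-α membrane fraction from transiently transfected HEK293T cells, at 0.05 μg/μL final, in 50 mM Hepes pH 7.2. Inhibitor in DMSO was preincubated 20 min, then PNP-butyrate was added (0.3 mM final; 5% DMSO final). After 30 min at 20 °C, OD was read at 420 nm. Background from 10 μM THL was subtracted and values normalized to DMSO control. Plates were kept if Z′ > 0.6. N = 2, n = 2.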

[2] = Dissociation constant, pKa of the compound; format: physicochemical
[3] = target: T1, Diacylglycerol lipase-alpha; assay: Inhibition of mouse DAGL-alpha expressed in HEK293T cell membranes assessed as inhibition constant without pre-incubation, measured continuously from t=0 with 600 uM PNP-butyrate by surrogate substrate assay
[4] = target: T2, Diacylglycerol lipase-alpha (Mus musculus) (UniProt Q6WQJ1); assay: Inhibition of mouse DAGL-alpha expressed in HEK293T cell membranes assessed as inactivation constant measured continuously from t=0 without pre-incubation by kinetic PNP-butyrate substrate assay
T2 sequence (whole entry): T1 sequence (Q6WQJ1 whole entry)

[5] = target: T2, Diacylglycerol lipase-alpha (Mus musculus); assay: Inhibition of mouse DAGL-alpha expressed in HEK293T cell membranes assessed as inactivation constant pre-incubated for 20 mins before PNP-butyrate substrate addition and measured after 30 mins by surrogate substrate assay; format: cell-based

IC50 ([1]; read-out: pIC50 (converted)) [nM]	pKa [2]	Ki [3] [nM]	Kinact [4] [min⁻¹]	Kinact [5] [min⁻¹]	IC50 ([1]; read-out: IC50) [nM]	SMILES
< 1	–	0.27	0.058	–	–	C#CCO[C@@H]1CC[C@H](Cc2ccccc2)N(C(=O)n2ncc(C(O)(c3ccc(F)cc3)c3ccc(F)cc3)n2)C1
3.02	9.3	10.4	–	0.22	–	O=C(N1CCCC[C@@H]1Cc1ccccc1)n1ncc(C(O)(c2ccc(F)cc2)c2ccc(F)cc2)n1
–	10	13800	–	0.075	3400	O=C(N1CCCC[C@@H]1Cc1ccccc1)n1cnc(C(O)(c2ccc(F)cc2)c2ccc(F)cc2)n1
3.8	9.3	339	–	0.32	–	O=C(N1CCCC[C@@H]1Cc1ccccc1)n1cc(C(O)(c2ccc(F)cc2)c2ccc(F)cc2)nn1
2.51	–	0.23	–	–	–	Cc1ccc(-c2cnc3nc(C(=O)CCCCCc4ccccc4)oc3c2)cc1
–	14.2	10800	–	0.08	210	O=C(N1CCCC[C@@H]1Cc1ccccc1)n1ccc(C(O)(c2ccc(F)cc2)c2ccc(F)cc2)n1

SMILES	IC50 ([1]; read-out: pIC50 (converted)) [nM]	pKa [2]	Ki [3] [nM]	Kinact [4] [min⁻¹]	Kinact [5] [min⁻¹]	IC50 ([1]; read-out: IC50) [nM]
O=C(N1CCCC[C@@H]1Cc1ccccc1)n1cnc(C(O)(c2ccc(F)cc2)c2ccc(F)cc2)c1	> 31600	14.4	–	–	–	–
O=C(N1CCCCC1Cc1ccccc1)n1cc(-c2ccc(-c3ccccc3)cc2)nn1 (stereo unspecified)	< 1	–	0.35	–	0.08	–
